T cruzi repl: T. cruzi replication inhibition | T. cruzi beta-gal in NIH3T3, luminescence, 90 h | inhibition, % (test concentration not listed) | 300,000 tested, 1.4% active;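 active = mean inhibition across valid replicates above about 55%, limit read from the data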;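 note: signal also drops with host cell toxicity which is not excluded here; higher percent means less beta-gal luminescence so fewer parasites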
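compound dosing = single 50 nL compound addition per well in DMSO | material = NIH/3T3 host cells with β-galactosidase reporter T. cruzi | input = 5,000 host fibroblasts per well | timing = ≥90 h infection period, 3 h prior cell attachment | read-out basis = percent inhibition of parasite-derived β-gal signal | detection = GalScreen β-gal luminescence, detergent lysis, 60 min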
MEKK3 PB1 HTS: raises or lowers MEK5 binding to the human MEKK3 PB1 domain; Q99759; bead-based flow cytometry, Alexa488-MEK5 binding to MEKK3; actives lie on both sides; 0 = blocked by unlabeled MEK5, 100 = vehicle; binding response (% of control), % at 10 µM; 290,000 tested, 1.4% active;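 active = binding response more than 3 SD above or below the average of its plate-row segment, actives on both sides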;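 note: Alexa488 bead fluorescence after subtracting the streptavidin-only scavenger bead signal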
Target sequence (Q99759 whole entry, looked up, the tested form may be a part): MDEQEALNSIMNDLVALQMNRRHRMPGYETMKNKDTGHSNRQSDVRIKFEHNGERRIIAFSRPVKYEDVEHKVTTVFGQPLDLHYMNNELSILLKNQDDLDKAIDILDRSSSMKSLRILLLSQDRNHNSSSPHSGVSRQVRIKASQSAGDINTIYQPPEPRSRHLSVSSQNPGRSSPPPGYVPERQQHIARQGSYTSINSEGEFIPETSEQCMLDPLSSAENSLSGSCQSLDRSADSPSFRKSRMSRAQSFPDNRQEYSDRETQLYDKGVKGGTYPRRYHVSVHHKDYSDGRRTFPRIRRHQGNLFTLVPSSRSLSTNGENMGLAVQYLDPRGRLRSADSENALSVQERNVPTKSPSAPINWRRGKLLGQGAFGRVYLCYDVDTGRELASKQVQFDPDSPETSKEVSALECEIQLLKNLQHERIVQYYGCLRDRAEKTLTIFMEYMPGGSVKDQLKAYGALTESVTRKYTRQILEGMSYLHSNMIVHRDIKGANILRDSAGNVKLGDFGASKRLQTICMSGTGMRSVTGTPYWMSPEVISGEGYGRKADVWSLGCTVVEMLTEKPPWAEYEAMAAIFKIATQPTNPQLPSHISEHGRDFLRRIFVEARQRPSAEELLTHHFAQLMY
MEKK2mut PB1 HTS: signal of MEK5 binding to mutant human MEKK2 PB1 domain | AID 1530 | percent response, % at 10 µM | bead flow cytometry, Alexa488-MEK5 binding to MEKK2 mutant | 290,000 tested, 0.35% active; in the data active = percent response above about 24%, passing the limit was not always enough
HCV NS3 hel inh: inhibitors of Hepatitis C virus NS3 helicase; NS3 helicase DNA unwinding, Cy5 molecular beacon fluorescence; inhibition, % at 10.9 µM; 290,000 tested, 0.56% active; AID 1800;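 active = inhibition above the mean of all tested compounds plus 3 SD, set per campaign, cut at about 35% in these data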
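Measured by: Cy5 fluorescence, 0 and 60 min reads / Assay system: NS3 helicase fragment of HCV / Control set: low DMSO, high thioflavine S at 110 µM / Times: 1 h reaction at 25 °C, ATP-initiated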
DNA FID counter: counter-screen for HCV NS3 helicase inhibitors: DNA intercalator displacement; 290,000 tested, 0.17% active; inhibition, % at 7.9 µM; DNA fluorescent intercalator displacement, fluorescence; AID 1845; in the data active = inhibition above about 37%;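 note: higher means more ethidium bromide displaced from hairpin DNA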
MEKK2wt PB1 HTS: raises or lowers MEK5 binding to wildtype human MEKK2 PB1 domain; Q9Y2U5; binding response (% of control), % at 10 µM; 290,000 tested, 1.1% active; bead flow cytometry, Alexa488-MEK5 binding to MEKK2 WT; actives lie on both sides; in the data active = binding response below about 67% or above about 130%
MEKK2wt confirm: raises or lowers MEK5 binding to wildtype human MEKK2, retest. binding response (% of control), % at 10 µM. shares compounds with MEKK3 PB1 HTS. 5,900 tested, 2.4% active. AID 1892. bead flow cytometry, Alexa488-MEK5 binding to MEKK2 WT; actives lie on both sides; in the data active = binding response below about 16% or above about 210%; inactive = in between
MEKK2mut-MEK5: signal of MEK5 binding to mutant human MEKK2, retest. percent response, % at 10 µM. 5,900 tested, 2% active. shares compounds with MEKK3 PB1 HTS. bead flow cytometry, Alexa488-MEK5 binding to MEKK2 mutant. AID 1893; in the data active = percent response mostly above about 71%, no sharp cut-off; inactive = mostly below about 38%;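 note: higher means compound restores mutant binding toward wildtype level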
MEKK3-MEK5 inh: MEKK3-MEK5 PB1 inhibition, single concentration confirmation; shares compounds with MEKK3 PB1 HTS; bead flow cytometry, Alexa488-MEK5 binding to MEKK3; hits give low values; binding response (% of control), % at 10 µM; 5,900 tested, 1.8% active;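 active = binding response below 72% of control, or above a set upper limit, though filed actives all read lower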;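 note: lower values mean stronger disruption of MEK5 binding to MEKK3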
Each line names hits and unclear results; the compound was inactive in the other large screens (follow-up assays come after a bar, where shown); [ ] = dose if it differs, or a comment. A selection: hits, their analogues and other compounds. The true share with any hit is near 4.1%.

CCOC(=O)c1sc2cc([N+](=O)[O-])cc(SCC(C)C)c2c1N	MEKK2mut PB1 HTS 28, MEKK2wt PB1 HTS 16 | MEKK2wt confirm inactive | MEKK2mut-MEK5 inactive | MEKK3-MEK5 inh inactive
O=C(NCC1CCCO1)C(c1cccs1)N(Cc1cccs1)C(=O)Cn1nnc(-c2cccs2)n1 (stereo unspecified)	MEKK3 PB1 HTS 66.0[inhibitor], MEKK2wt PB1 HTS -2.0 (no result: T cruzi repl) | MEKK2wt confirm inactive | MEKK2mut-MEK5 inactive | MEKK3-MEK5 inh inactive
NS(=O)(=O)c1ccc(CNC(=S)NCc2ccc(F)cc2)cc1	none
COc1ccc(NC2CCCN(C(=O)c3ccc4nc(C)c(C)nc4c3)C2)cc1OC (stereo unspecified)	none
Cc1cc(N2CCN(C)CC2)nc2ccc(NC(=S)NCc3cccs3)cc12	MEKK2wt PB1 HTS 141 | MEKK2wt confirm inactive | MEKK2mut-MEK5 inactive | MEKK3-MEK5 inh inactive
CCN(CC)c1ccc(NC(=O)CN2CCN(CC(=O)Nc3ccccc3OC)CC2)cc1	none
COc1ccc(NC(=O)Cc2c(F)cccc2Cl)c(OC)c1	MEKK3 PB1 HTS 1.0[inhibitor], MEKK2wt PB1 HTS 3.0[inhibitor] | MEKK2wt confirm inactive | MEKK2mut-MEK5 inactive | MEKK3-MEK5 inh inactive
COCCNC(=S)NN=C1CCC(c2ccccc2)CC1 (stereo unspecified)	none
O=C(CCCCCN1C(=O)c2ccccc2C1=O)Nc1ccc(F)cc1	MEKK3 PB1 HTS 131.0 | MEKK2wt confirm inactive | MEKK2mut-MEK5 inactive | MEKK3-MEK5 inh inactive
Cc1ccc(C(=O)CSc2nnc(-c3ccco3)n2Cc2ccccc2)cc1	none
COCCNC(=S)NN=C1CCCCCC1	MEKK3 PB1 HTS 4.0[inhibitor], MEKK2wt PB1 HTS 7.0[inhibitor] | MEKK2wt confirm inactive | MEKK2mut-MEK5 inactive | MEKK3-MEK5 inh inactive
N#Cc1nc(COc2ccccc2F)oc1NCCCn1ccnc1	MEKK3 PB1 HTS 1.0[inhibitor], MEKK2wt PB1 HTS 2.0[inhibitor] | MEKK2wt confirm inactive | MEKK2mut-MEK5 inactive | MEKK3-MEK5 inh inactive
COCCCNC(=O)c1ccc2nc(Cc3ccc(OC)cc3)oc2c1	MEKK3 PB1 HTS 38.0[inhibitor], MEKK2wt PB1 HTS 16.0[inhibitor] | MEKK2wt confirm inactive | MEKK2mut-MEK5 inactive | MEKK3-MEK5 inh inactive
COc1ccc(-n2c(C)cc(-c3csc(N)n3)c2C)cc1	MEKK3 PB1 HTS 128.0 | MEKK2wt confirm inactive | MEKK2mut-MEK5 inactive | MEKK3-MEK5 inh inactive
Cc1ccc(-n2nnc(-c3ccnc4ccccc34)n2)cc1	none
COc1ccc(/C=C/C(=O)OCC(=O)Nc2cccc(C(C)=O)c2)cc1	MEKK3 PB1 HTS 149 | MEKK2wt confirm inactive | MEKK2mut-MEK5 inactive | MEKK3-MEK5 inh inactive
CS(=O)(=O)N(Cc1ccccc1)c1ccc(C(=O)NCC2CCCO2)cc1 (stereo unspecified)	MEKK3 PB1 HTS 123.0 | MEKK2wt confirm inactive | MEKK2mut-MEK5 inactive | MEKK3-MEK5 inh inactive
CCc1cccc(C)c1NC(=S)N(CCOC)C(C)c1ccco1 (stereo unspecified)	none
O=C(c1cccc(NS(=O)(=O)c2ccc(F)c(F)c2)c1)N1CCN(Cc2ccccc2)CC1	none
Cn1c(SCCN2CCCC2)nnc1C1CCN(S(=O)(=O)c2cccc(F)c2)CC1	none
CCc1nc(N2CCCC2C(=O)O)c2oc3ccccc3c2n1 (stereo unspecified)	MEKK3 PB1 HTS 57.0[inhibitor] | MEKK2wt confirm inactive | MEKK2mut-MEK5 inactive | MEKK3-MEK5 inh inactive
CN1CCN(CC(=O)Nc2nc3ccccc3s2)CC1	none
Cc1ccc(S(=O)(=O)NCc2ccc(C(=O)NCCCN3CCC(Cc4ccccc4)CC3)cc2)cc1	MEKK2wt PB1 HTS 161 | MEKK2wt confirm inactive | MEKK2mut-MEK5 inactive | MEKK3-MEK5 inh inactive
CCN(CC)S(=O)(=O)c1cc(C(=O)Nc2cc(Cl)ccc2N2CCN(C)CC2)ccc1Cl	MEKK2wt PB1 HTS 161 | MEKK2wt confirm inactive | MEKK2mut-MEK5 inactive | MEKK3-MEK5 inh inactive
Cn1cc(Br)c(C(=O)NNC(=O)Nc2ccccc2C(F)(F)F)n1	none

Compound activity: PubChem, several laboratories
